Yeast life ext = extends the lifespan of yeast; inhibition of the nicotinamide effect, % at 10 µM; S. cerevisiae growth with nicotinamide, OD615; deaD strain in restrictive glucose medium; actives 0.68% (n = 130,000);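 active = inhibition above a set limit, placed 3 SD over the median of all compounds, cut at about 26% in these data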;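 also: 0% = nicotinamide-treated wells and 100% = cells grown without nicotinamide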
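Assay system: engineered S. cerevisiae DeaD replicative-lifespan strain, galactose-grown log-phase cells; Buffer or medium: CSMM-D glucose medium, restrictive; Probe or stimulus: nicotinamide 1.5 mM; Compound: single dose 10 µM compound, 0.25% DMSO; Schedule: 4 h preincubation then 48 h treatment at 30 °C; Technique: OD615 measurement.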
SDO1 yeast rescue = restores growth of sdo1-depleted yeast; S. cerevisiae sdo1-depleted JHY4D growth rescue, OD600 30 h; active compounds read high; pdr5 snq2 efflux-pump mutant strain; z-score at 10 µM; actives 0.21% (n = 140,000); AID 817;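 active = z-score above 3 at both the 24 hr and the 30 hr optical density reads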;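 also: z-score against mean and SD of all compound wells on the same plate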
RAM network inh = inhibitors of the yeast RAM network; S. cerevisiae dse1pr::URA3 reporter, 5-FOA growth OD615, 2 d; analog-sensitive cbk1-as2 kinase mutant strain; inhibition, % at 50 µM; actives 1.8% (n = 190,000); AID 868;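 active = inhibition above a set limit, 3 SD over mean compound inhibition, cut at about 8.4% in these data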;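 also: 0% = DMSO-only wells with no growth and 100% = 10 µM 1-NA-PP1 full growth; inhibition rescues growth on 5-FOA so higher OD means more RAM inhibition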
Yeast growth inh = yeast BB579 growth reduction in restrictive medium; S. cerevisiae BB579 growth, OD615, 48 h; inhibition, % at 10 µM; actives 0.51% (n = 140,000);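 active = inhibition above a set limit, 3 SD over the mean compound inhibition, cut at about 44% in these data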
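Test system: Saccharomyces cerevisiae DeaD strain BB579, replicative lifespan model yeast | Buffer or medium: Restrictive CSMM-D medium | Doses: One dose, 10 µM compound with 0.25% DMSO | Incubation: 48 h exposure, 30 °C | Detection: Culture absorbance at 615 nm | Control set: Amphotericin B at 10 µg/mL as positive control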
RAM 5-FOA = RAM network inhibitors in efflux-deficient yeast. shares compounds with RAM network inh. S. cerevisiae efflux-deficient reporter strain, 5-FOA growth OD615, 2 days. max inhibition, %. 1,200 tested, under 10 active; call rule not given here;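 also: plate controls were vehicle for no effect and reference inhibitor for full effect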
* = called active by the depositor; x = no result given. Compounds with a hit are over-represented: about 2.7% of the library has one in this group of screens.

SMILES	Yeast life ext	SDO1 yeast rescue	RAM network inh	Yeast growth inh	RAM 5-FOA
C=CCN(CC=C)S(=O)(=O)c1ccc(NC(=S)NC(=O)Cc2ccc(OC)cc2)cc1	-8	0.38	19*	-44	4
N#CCCN(C(=S)NC(=O)c1ccco1)c1ccccc1F	x	x	2	x	x
CCOC(=O)C(C)(C)Sc1nc2c(cnn2-c2ccc(Cl)cc2)c(=O)[nH]1	4	-1.4	14*	-103	3
COc1ccccc1-c1cc(C(F)(F)F)nc(N2CCN(c3ccccc3)CC2)n1	-10	-0.62	13*	-51	4
CCCCOc1ccc(S(=O)(=O)Nc2cc(OC)ccc2OC)cc1	-1	0.67	11*	-34	2
CCOc1ccc(-c2nnc3ccc(SCc4ccc(C(=O)OC)o4)nn23)cc1	-8	-1.4	12*	-30	1
CC1(C)CC2CC(C)(CN2C(=S)Nc2ccccc2)C1 (stereo not given)	x	x	1	x	x
CC(Oc1ccc(-c2ccccc2)c(F)c1)c1ccn(S(=O)(=O)c2ccc(Br)cc2)n1 (stereo not given)	-26	1.4	12*	-69	3
COc1cc(-c2cc(C(=O)Nc3ccc(S(=O)(=O)NCc4ccco4)cc3)c3ccccc3n2)cc(OC)c1OC	6	2.1	13*	-10	4
N#Cc1nc(-c2ccc(OCc3ccccc3)cc2)oc1NCc1ccco1	4	-0.4	16*	-51	4
CCOC(=O)c1ccc(COC(=O)CNS(=O)(=O)c2ccccc2)cc1	x	x	0	x	x
COc1cc(OC)cc(C(=O)N[C@H](C(=O)OCc2cc(=O)oc3cc(C)ccc23)C(C)C)c1	-4	-0.63	7	15	x
COc1ccc(CC(=O)NNC(=O)CSc2nc(C)c(C)c(=O)[nH]2)cc1	x	x	0	x	x
CCc1ccccc1NC(=O)/C(C#N)=C/c1ccc(Sc2ccccc2)o1	2	0.42	16*	-30	2
CCCCCCOC(=O)C(C#N)c1nc2ccccc2nc1N1CCCCC1 (stereo not given)	23	-0.39	24*	-43	9
CC1=NN(c2nc(-c3ccccc3)cs2)C(=O)C1N=Nc1ccccc1 (stereo not given)	x	x	5	x	x
CCCCN(CCCC)C1=Nc2ccccc2N/C1=C(/C#N)C(=O)OCC	1	-0.35	16*	-34	6
CCOC(=O)c1nnn(-c2nonc2-n2cccc2)c1-c1cccc([N+](=O)[O-])c1	x	x	4	x	x
COc1cc2c(=O)n(Cc3ccco3)c(=O)n(CC(=O)c3ccc(Br)cc3)c2cc1OC	-8	-1.8	12*	-66	2
O=C(COc1ccc(Br)cc1Cl)NC(=O)Nc1ccc2c(c1)OCCO2	x	x	1	x	x
Nc1ccc(C(=O)c2cccs2)cc1[N+](=O)[O-]	x	x	13*	x	13
O=C(CCNC(=O)c1ccc(Cl)cc1)Nc1c(F)c(F)cc(F)c1F	-3	-0.24	0	-26	x
COC(=O)c1cc(C#N)c(N(C)Cc2ccccc2)nc1C	-14	-1.8	-1	-37	x
Cc1cc(C(=O)COc2ccc(Cl)cc2Br)c(C)n1C	x	x	12*	x	3
COc1cc(/C=N/NC2=NC(C)(C)Cc3ccccc32)cc(OC)c1OC	x	x	1	x	x
SMILES	Yeast life ext	SDO1 yeast rescue	RAM network inh	Yeast growth inh	RAM 5-FOA
CC(C)(C)c1ccc(C(=O)NCC(=O)OCC(=O)Nc2ccc3c(c2)OCCO3)cc1	-3	0.55	5	-29	x
O=C(OCc1cccc(F)c1)c1ccc2c(c1)-c1ccccc1C2=O	-21	0.2	8	-1	x
Cc1nc([N+](=O)[O-])nn1C12CC3CC(CC(Cl)(C3)C1)C2	3	-0.19	2	-9	x
COCC(C)n1c(SCc2ccc(OC)c(F)c2)nc2ccccc2c1=O (stereo not given)	x	x	14*	x	2
N#CCCCSc1nnc(-c2ccc(Cl)cc2)n1-c1ccccc1	8	-1.4	15*	-37	1
O=C(O)c1cnn(-c2nc(-c3ccc(F)cc3)cs2)c1C(F)(F)F	x	x	2	x	x
Cc1ccc(C(C)C)c(OCC(=O)OCc2c(C)noc2C)c1	-3	-0.63	23*	-14	1
Cc1ccc(C)c(OCCn2cc(/C=C(\C#N)C(=O)NCC3CCCO3)c3ccccc32)c1 (stereo not given)	-7	0.24	7	-2	x
COc1cccc(CN2CCN(Cc3cccc4nonc34)CC2CCO)c1 (stereo not given)	x	x	-1	x	x
S=C(c1ccc(-c2ccccc2Cl)o1)N1CCOCC1	-7	-1.4	12*	-8	2
O=C(/C=C/c1cccc(C(F)(F)F)c1)Nc1cccc(C(F)(F)F)c1	-9	-1.8	12*	-42	2
O=C(CN(Cc1cccs1)C(=O)CSc1nnc(COc2ccccc2)o1)NC1CCCC1	10	-0.15	17*	-69	1
CN(C[C@@H](CC1CCCCC1)N(C[C@H](Cc1ccccc1)N(CCc1ccccc1)N=O)N=O)N=O	x	x	14*	x	4
O=C(NCC(=O)N(CC1CCCO1)C(C(=O)NC1CCCCC1)c1cccnc1)c1cccs1 (stereo not given)	x	x	1	x	x
CCCC(=O)Nc1sc2c(c1C(=O)OCC)CC(C)(C)OC2	x	x	0	x	x
COc1ccc(CN(Cc2cc3cc(C)ccc3[nH]c2=O)C(=O)N(C)C)cc1	-19	0.89	5	-45	x
Cc1ccc(/C=N/NC(=O)CCCOc2ccc(Cl)cc2Cl)cc1	4	-0.45	12*	-39	1
COCCNc1nc(SCc2ccccc2)nc2sc3c(c12)CCC3	-15	-1.2	14*	-37	3
NS(=O)(=O)c1ccc(NC(=O)COC(=O)C2CC(=O)N(Cc3ccccc3)C2)cc1 (stereo not given)	x	x	1	x	x
O=C(COC(=O)/C=C/c1ccccc1)NCc1ccccc1Cl	x	x	2	x	x
COc1cccc(NC(=S)N(Cc2ccc(Cl)cc2)Cc2ccc(C(=O)O)cc2)c1	x	x	14*	x	2
CCC(C)n1c(SCC(=O)Nc2ccccc2C(F)(F)F)nc2ccsc2c1=O (stereo not given)	-3	-0.31	4	-17	x
Cc1ccc(OCCn2cc(/C=C(\C#N)C(=O)NCC3CCCO3)c3ccccc32)cc1 (stereo not given)	3	-0.41	14*	-56	6
Cc1ccccc1-n1c(SCC(=O)c2c(N)n(C)c(=O)n(C)c2=O)nnc1-c1cccnc1	3	-0.57	4	-9	x
Cn1c(=O)[nH]c(=O)c2c1nc(Sc1ccccc1)n2CCc1ccccc1	-1	-1.9	1	-55	2
SMILES	Yeast life ext	SDO1 yeast rescue	RAM network inh	Yeast growth inh	RAM 5-FOA
COC(=O)c1c(CSc2ccc(C)c(C)c2)noc1C(=O)NCc1ccc(OC)cc1	1	-0.47	12*	-37	2
CCN(CC)S(=O)(=O)c1cccc(-c2nnc(-c3ccc(C)cc3)o2)c1	-11	-0.55	7	-30	x
Cc1ncc(CN2CCC(CO)(Cc3ccccc3)CC2)s1	x	x	0	x	x
COc1cc(CNn2c(C)n[nH]c2=S)cc(Br)c1OCc1ccc(F)cc1	0	-1.1	4	-30	x
Cc1ccc(S(=O)(=O)N(CC#N)CC#N)cc1	x	x	2	x	x
COc1ccccc1NC(=O)c1ccc(COc2ccc3c(c2)CCC3)cc1	9	-0.74	8	-42	x

From PubChem
